Converted amounts (≈) assume the structure as drawn.
Assays:
[1] = test system: Staphylococcus aureus; test: Antibacterial activity against Staphylococcus aureus after 18 hrs by macro-dilution test; format: functional
In short: (§1)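 Tube macro-dilution. Compounds in DMSO serially diluted to final […]. 24 h old inoculum added to each tube. Standard inoculum […]. Incubated 18 h at 37 °C. MIC is the lowest concentration with no visible growth, read visually. DMSO negative and amoxicillin positive controls.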

[2] = test system: Salmonella typhimurium; test: Antibacterial activity against Salmonella Typhimurium measured at MIC after 18 hrs by halo zone test; format: functional, Salmonella enterica subsp. enterica serovar Typhimurium
In short: (§2)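 Disk diffusion. Strains subcultured 18 h at 37 °C in BHI, then suspended in saline by McFarland to about 10⁵ CFU/mL. Suspension mixed 1:1 with antibiotic agar at 40 °C and plated. 6.0 mm paper disks loaded with dilutions from a DMSO stock (1 mg per 100 of DMSO). Incubated 18 h at 36 °C. Inhibition zone (mm) measured at the MIC. Amoxicillin and DMSO disks as controls.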

[3] = test system: Streptococcus pyogenes; test: Antibacterial activity against Streptococcus pyogenes after 18 hrs by macro-dilution test; format: functional; in short: as §1
[4] = test system: Escherichia coli; test: Antibacterial activity against Escherichia coli after 18 hrs by macro-dilution test; format: functional; in short: as §1
[5] = test system: Salmonella typhimurium; test: Antibacterial activity against Salmonella Typhimurium after 18 hrs by macro-dilution test; format: functional, Salmonella enterica subsp. enterica serovar Typhimurium; settings: Salmonella enterica; in short: as §1
[6] = test system: Streptococcus pyogenes; test: Antibacterial activity against Streptococcus pyogenes measured at MIC after 18 hrs by halo zone test; format: functional; in short: as §2
[7] = Cytotoxicity against rat H9c2 cells assessed as cell viability at 1.57 to 200 mg/mL after 48 hrs by MTT assay; format: cell-based; settings: read-out: Activity
In short: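 Subconfluent H9c2 cardiac myoblasts treated with increasing concentrations for 48 h at 37 °C in 5% CO₂, alongside untreated cells. Then washed in PBS and given MTT (5 mg/mL) for 45 min at 37 °C. Crystals dissolved in acid isopropanol, absorbance read at 570 nm. Viability is absorbance of treated relative to untreated cells. Triplicate. DMSO and amoxicillin controls.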

[8] = test system: Staphylococcus aureus; test: Antibacterial activity against Staphylococcus aureus measured at MIC after 18 hrs by halo zone test; format: functional; in short: as §2
[9] = test system: Escherichia coli; test: Antibacterial activity against Escherichia coli measured at MIC after 18 hrs by halo zone test; format: functional; in short: as §2
[10] = in the assay text read “1.57 to 200 ug/mL” for “1.57 to 200 mg/mL”

Row | SMILES | MIC [1] [µg/mL] | inhibition zone (IZ) [2] [mm] | MIC [3] [µg/mL] | MIC [4] [µg/mL] | MIC [5] [µg/mL] | inhibition zone (IZ) [6] [mm] | viability at 48 h [7, 10] [%] | inhibition zone (IZ) [8] [mm] | inhibition zone (IZ) [9] [mm] | viability at 48 h [7] [%]
1 | CC(=O)N(C1=NN(C(C)=O)C(c2cc3cccc(Cl)c3nc2Cl)S1)c1ccccc1C (configuration not stated) | 16 (≈ 33.8 µM) | 16.86 | 64 (≈ 135 µM) | 32 (≈ 67.6 µM) | 32 (≈ 67.6 µM) | 13.84 | > 80 | 19.76 | 15.59 | 
2 | CC(=O)N(C1=NN(C(C)=O)C(c2cc3cccc(Cl)c3nc2Cl)S1)c1ccc([N+](=O)[O-])cc1 (configuration not stated) | 32 (≈ 63.4 µM) | 17.25 | 64 (≈ 127 µM) | 32 (≈ 63.4 µM) | 32 (≈ 63.4 µM) | 16.32 | > 80 | 19.81 | 12.56 | 
3 | CC(=O)N1N=C(N(C(C)=O)C2CCCC2)SC1c1cc2ccccc2nc1Cl (configuration not stated) | 32 (≈ 76.8 µM) | 18.6 | 32 (≈ 76.8 µM) | 64 (≈ 154 µM) | 32 (≈ 76.8 µM) | 19.93 | > 80 | 20.63 | 19.79 | 
4 | CC(=O)N1N=C(N(C(C)=O)C2CCCCC2)SC1c1cc2ccccc2nc1Cl (configuration not stated) | 256 (≈ 594 µM) | 14.59 | 256 (≈ 594 µM) | 128 (≈ 297 µM) | 64 (≈ 149 µM) | 17.38 |  | 14.03 | 15.63 | 
5 | CC(=O)N1N=C(N(C(C)=O)C2CCCCCCC2)SC1c1cc2ccccc2nc1Cl (configuration not stated) | 128 (≈ 279 µM) | 18.82 | 128 (≈ 279 µM) | 256 (≈ 558 µM) | 64 (≈ 139 µM) | 14.33 |  | 14.57 | 17.86 | 
6 | CC(=O)N(C1=NN(C(C)=O)C(c2cc3ccccc3nc2Cl)S1)c1ccccc1C (configuration not stated) | 32 (≈ 72.9 µM) | 16.06 | 16 (≈ 36.5 µM) | 32 (≈ 72.9 µM) | 32 (≈ 72.9 µM) | 17.14 | > 80 | 15.66 | 15.84 | 
7 | CC(=O)N(C1=NN(C(C)=O)C(c2cc3ccccc3nc2Cl)S1)c1cc(F)ccc1F (configuration not stated) | 16 (≈ 34.7 µM) | 16.67 | 64 (≈ 139 µM) | 32 (≈ 69.4 µM) | 32 (≈ 69.4 µM) | 14.74 |  | 17.41 | 20.13 | > 80
8 | CC(=O)N(C1=NN(C(C)=O)C(c2cc3ccccc3nc2Cl)S1)c1ccc(C)cc1 (configuration not stated) | 32 (≈ 72.9 µM) | 16.89 | 16 (≈ 36.5 µM) | 32 (≈ 72.9 µM) | 64 (≈ 146 µM) | 17 | > 80 | 18.27 | 16.4 | 
9 | CC(=O)N(C1=NN(C(C)=O)C(c2cc3ccccc3nc2Cl)S1)c1ccc([N+](=O)[O-])cc1 (configuration not stated) | 64 (≈ 136 µM) | 17.03 | 64 (≈ 136 µM) | 64 (≈ 136 µM) | 64 (≈ 136 µM) | 14.92 |  | 14.29 | 14.34 | 
10 | CC(=O)NC1=NN(C(C)=O)C(c2cc3cccc(C)c3nc2Cl)S1 (configuration not stated) | 64 (≈ 176 µM) | 18.08 | 64 (≈ 176 µM) | 256 (≈ 706 µM) | 256 (≈ 706 µM) | 16.77 |  | 13.66 | 18.34 | 
11 | CC(=O)N1N=C(N(C(C)=O)C2CCCC2)SC1c1cc2cccc(C)c2nc1Cl (configuration not stated) | 128 (≈ 297 µM) | 15.13 | 64 (≈ 149 µM) | 128 (≈ 297 µM) | 128 (≈ 297 µM) | 17.71 |  | 19 | 16.08 | 
12 | CC(=O)N1N=C(N(C(C)=O)C2CCCCC2)SC1c1cc2cccc(C)c2nc1Cl (configuration not stated) | 128 (≈ 288 µM) | 12.01 | 128 (≈ 288 µM) | 256 (≈ 575 µM) | 256 (≈ 575 µM) | 13.09 |  | 15.42 | 16.75 | 
13 | CC(=O)N1N=C(N(C(C)=O)C2CCCCCCC2)SC1c1cc2cccc(C)c2nc1Cl (configuration not stated) | 256 (≈ 541 µM) | 17.84 | 256 (≈ 541 µM) | 256 (≈ 541 µM) | 128 (≈ 271 µM) | 15.45 |  | 18.77 | 19 | 
14 | CC(=O)N(C1=NN(C(C)=O)C(c2cc3cccc(C)c3nc2Cl)S1)c1ccccc1C (configuration not stated) | 64 (≈ 141 µM) | 16.11 | 32 (≈ 70.6 µM) | 64 (≈ 141 µM) | 32 (≈ 70.6 µM) | 19.14 | > 80 | 15.8 | 17.9 | 
15 | CC(=O)N(C1=NN(C(C)=O)C(c2cc3cccc(C)c3nc2Cl)S1)c1cc(F)ccc1F (configuration not stated) | 64 (≈ 135 µM) | 16.6 | 16 (≈ 33.7 µM) | 64 (≈ 135 µM) | 32 (≈ 67.4 µM) | 16.13 |  | 21.99 | 15.36 | > 80
16 | CC(=O)N(C1=NN(C(C)=O)C(c2cc3cccc(C)c3nc2Cl)S1)c1ccc(C)cc1 (configuration not stated) | 64 (≈ 141 µM) | 17.27 | 64 (≈ 141 µM) | 64 (≈ 141 µM) | 64 (≈ 141 µM) | 18.32 |  | 18.92 | 18.16 | 
17 | CC(=O)N(C1=NN(C(C)=O)C(c2cc3cccc(C)c3nc2Cl)S1)c1ccc([N+](=O)[O-])cc1 (configuration not stated) | 64 (≈ 132 µM) | 19.16 | 64 (≈ 132 µM) | 64 (≈ 132 µM) | 64 (≈ 132 µM) | 15.27 |  | 16.54 | 13.03 | 
18 | CC1(C)S[C@@H]2[C@H](NC(=O)[C@H](N)c3ccc(O)cc3)C(=O)N2[C@H]1C(=O)O [AMOXICILLIN] | 32 (≈ 87.6 µM) | 21.82 | 32 (≈ 87.6 µM) | 32 (≈ 87.6 µM) | 32 (≈ 87.6 µM) | 19.57 |  | 20.85 | 22.05 | 
